From ChEMBL document CHEMBL4699650, “SAR Investigation and Discovery of Water-Soluble 1-Methyl-1,4-dihydroindeno[1,2-c]pyrazoles as Potent Tubulin Polymerization Inhibitors” (J Med Chem, 2020)
Activity calls are given as the source filed them. The calls are words filed in the database; no cut-off is given here.

Assays:
[1] = Toxicity in Balb/c nude mouse xenografted with human HepG2 cells assessed as change in body weight at 10 mg/kg, iv administered every 2 days for 21 days (reference value: 7.8 % ); format: organism-based; settings: in vivo, 504 h, time 21 day
A549 = assay: Antiproliferation activity against human A549 cells assessed as cell growth inhibition measured after 72 hrs by MTT assay; format: functional
In short: (§1)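 Cells grown in RPMI-1640 with 10% FBS at 37 °C, 5% CO2, seeded at 4−7 × 10³ cells/well and left to adhere overnight. Exposed to a range of concentrations for 72 h, then MTT (2.5 mg/mL stock) added for 4 h. Formazan dissolved in DMSO and absorbance read at 570 nm. GI50 taken as the concentration giving 50% growth inhibition, reported as mean ± SD of at least three independent experiments.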

HepG2 [2] = assay: Induction of apoptosis in human HepG2 cells assessed as early apoptotic cells at 20 nM incubated for 12 hrs by Annexin V-PE and 7-AAD staining based flow cytometry (reference value: 4.52%); format: functional
In short: (§2)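 HepG2 cells seeded at 3 × 10⁵ cells/well, adhered overnight, exposed at 5, 10 or 20 nM for 12 or 24 h. Harvested into Annexin V binding buffer and stained with annexin V-PE and 7-AAD for 15 min at room temperature in the dark, then analysed by flow cytometry. Gates: live (−/−), early apoptotic (+/−), late apoptotic (+/+), necrotic (−/+).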

[3] = Antiproliferation activity against human A549/Taxol cells assessed as cell growth inhibition measured after 72 hrs by MTT assay; format: functional; in short: as §1
HepG2 [4] = assay: Induction of cell cycle arrest in human HepG2 cells assessed as accumulation in G2/M phase at 20 nM incubated for 24 hrs by propidium iodide staining based flow cytometry (reference value: 12.59%); format: functional
[5] = Toxicity in Balb/c nude mouse xenografted with human HepG2 cells assessed as adverse signs at 25 mg/kg, po qd administered for 21 days; format: organism-based; settings: in vivo, 504 h, time 21 day
In short: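 Nude mice received 200 μL PBS with HepG2 cells (1 × 10⁷ cells/mL) subcutaneously in the right armpit. At 90 mm³ tumour volume, randomized to 5 per group. Dosed 25 mg/kg as a 2.5 mg/mL distilled-water solution, intragastric once daily for 21 days; distilled water as vehicle. Body weight recorded every 3 days; change given as initial vs end weight.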

Tubulin (Homo sapiens) = Tubulin (Homo sapiens) (UniProt P68371+Q9H4B7+P0DPH7+P68366+Q13509+Q71U36+P04350+Q3ZCM7+P07437+P68363+Q9BQE3+Q6PEY2+Q13885+Q9BVA1+Q9BUF5); assay: Induction of microtubule cytoskeleton disruption in human HepG2 cells assessed as microtubule shrinkage to the cell border at 10 nM measured after 24 hrs by Hoechst 33342 staining based immunofluorescence confocal microscopy analysis
In short: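 Fixed in ice-cold methanol/acetic acid 3:1, permeabilized 0.3% Triton X-100, blocked 5% BSA. Mouse anti-tubulin overnight at 4 °C, then TRITC anti-mouse IgG 2 h at 37 °C. Imaged by laser scanning confocal microscopy.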

HepG2 [6] = assay: Induction of apoptosis in human HepG2 cells assessed as early apoptotic cells at 10 nM incubated for 12 hrs by Annexin V-PE and 7-AAD staining based flow cytometry (reference value: 4.52%); format: functional; in short: as §2
HepG2 [7] = assay: Induction of apoptosis in human HepG2 cells assessed as live cells at 20 nM incubated for 24 hrs by Annexin V-PE and 7-AAD staining based flow cytometry (reference value: 93.2%); format: functional; in short: as §2
[8] = Lipophilicity, log P of the compound in DMSO and n-octanol at pH 7.4 incubated for 10 hrs under stirred condition by HPLC analysis; format: physicochemical; settings: n-octanol / aqueous phase pH 7.4, pH 7.4
In short: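 Partition between n-octanol and water: mixture stirred at room temperature for 10 h, then left at 4 °C overnight. Each phase analysed separately by HPLC on a C18 column. Log P taken from the ratio of peak areas in n-octanol and water.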

HepG2 [9] = assay: Induction of apoptosis in human HepG2 cells assessed as late apoptotic cells at 10 nM incubated for 12 hrs by Annexin V-PE and 7-AAD staining based flow cytometry (reference value: 2.79%); format: functional; in short: as §2
HepG2 [10] = assay: Induction of apoptosis in human HepG2 cells assessed as necrotic cells at 20 nM incubated for 24 hrs by Annexin V-PE and 7-AAD staining based flow cytometry (reference value: 0.34 %); format: functional; in short: as §2
HepG2 [11] = assay: Induction of cell cycle arrest in human HepG2 cells assessed as accumulation in S phase at 10 nM incubated for 24 hrs by propidium iodide staining based flow cytometry (reference value: 26.65%); format: functional
HepG2 [12] = assay: Antitumor activity against human HepG2 cells xenografted in Balb/c nude mouse assessed as reduction in tumor volume at 25 mg/kg, ig qd administered for 21 days measured at 3 days interval during compound dosing relative to control; format: functional; parameters: scale not given: the % may be the effect or the level left; settings: time 21 day
HepG2 [13] = assay: Induction of apoptosis in human HepG2 cells assessed as decrease in Bcl-2 expression incubated for 24 hrs by Western blot analysis; format: functional, cell-based; settings: dose nM 2.5-20, time 24.0 hrs
In short: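 Lysates (20 μg protein) separated by 10% PAGE and blotted to PVDF. Probed for Bax, Bcl-2, cleaved caspase-3 and cleaved PARP, detected by ECL and quantified by densitometry.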

HepG2 [14] = assay: Induction of apoptosis in human HepG2 cells assessed as necrotic cells at 20 nM incubated for 12 hrs by Annexin V-PE and 7-AAD staining based flow cytometry (reference value: 0.55 %); format: functional; in short: as §2
HepG2 [15] = assay: Induction of apoptosis in human HepG2 cells assessed as late apoptotic cells at 5 nM incubated for 24 hrs by Annexin V-PE and 7-AAD staining based flow cytometry (reference value: 2.33 %); format: functional; in short: as §2

CCOc1cccc(Nc2nn(C)c3c2Cc2cc(OCC)c(OCCCN)cc2-3)c1
Activity [1]: 6.9% | GI50 (A549): 3.7 nM | Activity (HepG2 [2]): 14.5% | GI50 [3]: 14.7 nM | Activity (HepG2 [4]): 88.46% | Activity [5]: Non-Toxic | Activity (Tubulin (Homo sapiens)): Active | Activity (HepG2 [6]): 9.58% | Activity (HepG2 [7]): 50.2% | logD at 10 h [8]: 1.7 | Activity (HepG2 [9]): 4.39% | Activity (HepG2 [10]): 0.71% | Activity (HepG2 [11]): 26.85% | Activity (HepG2 [12]): 57% | Activity (HepG2 [13]): Dose-dependent effect | Activity (HepG2 [14]): 1.36% | Activity (HepG2 [15]): 4.33%
